In ChEMBL document CHEMBL5335834, “Development and In Vivo Evaluation of Small-Molecule Ligands for Positron Emission Tomography of Immune Checkpoint Modulation Targeting Programmed Cell Death 1 Ligand 1” (J Med Chem, 2024):

Columns and labels:
[1] = Drug uptake in human A-375 cells expressing PD-L1 xenografted in bilateral tumors bearing BALB/c mouse model at ~2.5 MBq measured for 120 mins by autoradiography; type: ADME, cell-based; settings: in vivo, 2 h
[2] = Drug uptake in human A-375 cells xenografted in bilateral tumors bearing BALB/c mouse model at ~2.5 MBq measured for 120 mins by autoradiography; type: ADME, cell-based; settings: in vivo, 2 h
[3] = Biodistribution in bilateral tumors bearing BALB/c mouse model assessed as ratio of drug uptake in human A-375 cells expressing PD-L1 to drug uptake in human A-375 cells at ~2.5 MBq measured for 120 mins by autoradiography; type: ADME, organism-based, Neoplasm; settings: a-375, 2 h
[4] = Drug uptake in human A-375 cells expressing PD-L1 xenografted in bilateral tumors bearing BALB/c mouse model at ~7.4 MBq measured for 50 mins by micro-PET imaging analysis; type: ADME, cell-based; settings: in vivo
[5] = Drug uptake in human A-375 cells xenografted in bilateral tumors bearing BALB/c mouse model at ~7.4 MBq measured for 50 mins by micro-PET imaging analysis; type: ADME, cell-based; settings: in vivo
[6] = Biodistribution in bilateral tumors bearing BALB/c mouse model assessed as ratio of drug uptake in human A-375 cells expressing PD-L1 to drug uptake in human A-375 cells at ~7.4 MBq measured for 50 mins by micro-PET imaging analysis; type: ADME, organism-based, Neoplasm; settings: a-375, 50 min
[7] = target: Programmed cell death 1 ligand 1 (Homo sapiens) (UniProt Q9NZQ7); assay: Inhibition of [89Zr]Zr-atezolizumab binding from human PD-L1 transfected in CHO cells assessed as radioligand activity at 5000 nM preincubated for 30 mins followed by [89Zr]Zr-atezolizumab addition measured after 60 mins by Wizard2 gamma counter analysis (reference value: 8.4 %); type: cell-based; parameters: scale not given: the % may be the effect or the level left; settings: time 90.0 min
CHO [8] = assay: Biodistribution in CHO cells expressing hPD-L1 xenografted in NSG mouse co-xenografted with CHO-K1 cells at 31.91 +/- 3.05 MBq measured for 30 to 70 mins by Wizard2 gamma counter analysis; type: ADME, organism-based, Cricetulus griseus; settings: chinese hamster, in vivo, time 30-70 min
In short: (§1)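 Male NSG mice, 8–10 weeks old, carried subcutaneous CHO-K1 and CHO-hPD-L1 xenografts on opposite flanks (1.5 × 10^6 cells each in PBS/matrigel 1:1). Eleven days after inoculation, radiotracer was injected into the lateral tail vein under isoflurane. Organs were collected at 30, 40 and 70 min, wet-weighed and gamma-counted for 30 s. Counts were background- and decay-corrected to injection, expressed as %ID/g.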

CHO-K1 [9] = assay: Biodistribution in CHO-K1 cells xenografted in NSG mouse co-xenografted with CHO cells expressing hPD-L1 at 31.91 +/- 3.05 MBq measured for 30 to 70 mins by Wizard2 gamma counter analysis; type: ADME, organism-based, Cricetulus griseus; settings: chinese hamster, in vivo, time 30-70 min; in short: as §1
[10] = Stability in mouse plasma assessed as compound remaining measured for 60 mins by HPLC analysis; type: ADME, cell-free; settings: read-out: Stability
In short: (§2)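 Formulated radiotracer (25 μL) was incubated in 1250 μL pooled mouse or human plasma at 37 °C. At 0, 15, 30 and 60 min, aliquots were quenched with equal-volume MeCN and centrifuged (4 min, 4 °C, 21,380g). Intact tracer (%) was measured by reversed-phase radio-HPLC.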

[11] = Stability in human plasma assessed as compound remaining measured for 60 mins by HPLC analysis; type: ADME, cell-free; settings: read-out: Stability; in short: as §2
[12] = Biodistribution in kidney of NSG mouse xenografted with CHO-K1 cells/CHO cells expressing hPD-L1 at 31.91 +/- 3.05 MBq measured for 30 to 70 mins by Wizard2 gamma counter analysis; type: ADME, organism-based; settings: in vivo, time 30-70 min; in short: as §1
[13] = Biodistribution in lung of NSG mouse xenografted with CHO-K1 cells/CHO cells expressing hPD-L1 at 31.91 +/- 3.05 MBq measured for 30 to 70 mins by Wizard2 gamma counter analysis; type: ADME, organism-based; settings: in vivo, time 30-70 min; in short: as §1
[14] = Biodistribution in liver of NSG mouse xenografted with CHO-K1 cells/CHO cells expressing hPD-L1 at 31.91 +/- 3.05 MBq measured for 30 to 70 mins by Wizard2 gamma counter analysis; type: ADME, organism-based; settings: in vivo, time 30-70 min; in short: as §1
[15] = Drug metabolism in brain of NSG mouse xenografted with CHO-K1 cells/CHO cells expressing hPD-L1 assessed as accumulation of radiometabolite formation at 31.91 +/- 3.05 MBq measured for 60 mins by micro-PET analysis; type: ADME, tissue-based; settings: in vivo, 1 h
[16] = Drug metabolism in white adipose tissue of NSG mouse xenografted with CHO-K1 cells/CHO cells expressing hPD-L1 assessed as accumulation of radiometabolite formation at 31.91 +/- 3.05 MBq measured for 60 mins by micro-PET analysis; type: ADME, tissue-based; settings: in vivo, 1 h
[17] = Biodistribution in brain of NSG mouse xenografted with CHO-K1 cells/CHO cells expressing hPD-L1 at 31.91 +/- 3.05 MBq measured for 60 mins by micro-PET analysis; type: ADME, organism-based; settings: in vivo, 1 h
In short: (§3)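 Dynamic whole-body μPET/CT ran up to 60 min and was reconstructed by OSEM3D/MAP. Volumes of interest came from fused PET/CT, with uptake normalized to injected dose and volume as %ID/cc.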

[18] = Biodistribution in white adipose tissue of NSG mouse xenografted with CHO-K1 cells/CHO cells expressing hPD-L1 at 31.91 +/- 3.05 MBq measured for 60 mins by micro-PET analysis; type: ADME, organism-based; settings: in vivo, 1 h; in short: as §3
CHO [19] = assay: Biodistribution in CHO cells expressing hPD-L1 xenografted in NSG mouse co-xenografted with CHO-K1 cells at 31.91 +/- 3.05 MBq measured for 60 mins by micro-PET analysis; type: ADME, organism-based, Cricetulus griseus; settings: chinese hamster, in vivo, 1 h; in short: as §3
[20] = Biodistribution in kidney of NSG mouse xenografted with CHO-K1 cells/CHO cells expressing hPD-L1 at 31.91 +/- 3.05 MBq measured for 60 mins by micro-PET analysis; type: ADME, organism-based; settings: in vivo, 1 h; in short: as §3
CHO-K1 [21] = assay: Biodistribution in CHO-K1 cells xenografted in NSG mouse co-xenografted with CHO cells expressing hPD-L1 at 31.91 +/- 3.05 MBq measured for 60 mins by micro-PET analysis; type: ADME, organism-based, Cricetulus griseus; settings: chinese hamster, in vivo, 1 h; in short: as §3
[22] = Biodistribution in gall bladder of NSG mouse xenografted with CHO-K1 cells/CHO cells expressing hPD-L1 at 31.91 +/- 3.05 MBq measured for 60 mins by micro-PET analysis; type: ADME, organism-based; settings: in vivo, 1 h; in short: as §3
[23] = Biodistribution in intestine of NSG mouse xenografted with CHO-K1 cells/CHO cells expressing hPD-L1 at 31.91 +/- 3.05 MBq measured for 60 mins by micro-PET analysis; type: ADME, organism-based; settings: in vivo, 1 h; in short: as §3
[24] = Biodistribution in liver of NSG mouse xenografted with CHO-K1 cells/CHO cells expressing hPD-L1 at 31.91 +/- 3.05 MBq measured for 60 mins by micro-PET analysis; type: ADME, organism-based; settings: in vivo, 1 h; in short: as §3
[25] = target: T1, Programmed cell death protein 1/Programmed cell death 1 ligand 1 (Homo sapiens, UniProt Q9NZQ7); assay: Inhibition of His-tagged PD-1 (unknown origin)/hFc-tagged PD-L1 (unknown origin) protein-protein interaction incubated for 15 mins by HTRF assay; type: protein-complex assay
In short: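 Small molecules were tested as 10-fold dilution series at a constant final 0.2% DMSO. IC50 came from a four-parameter variable-slope fit of normalized data, with three independent repeats.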

[26] = Drug uptake in mouse B16-F10 cells expressing PD-L1 in xenograft model; type: ADME, cell-based; settings: in vivo
[27] = target: T1, Programmed cell death protein 1/Programmed cell death 1 ligand 1; assay: Inhibition of Ig-tagged PD-1 (unknown origin)/His-tagged PD-L1 (unknown origin) protein-protein interaction preincubated with PD-L1 for 15 mins followed by PD-1 addition measured after 15 mins by HTRF assay; type: protein-complex assay
[28] = target: Programmed cell death 1 ligand 1 (Homo sapiens) (UniProt Q9NZQ7); assay: Inhibition of [89Zr]Zr-atezolizumab binding from human PD-L1 transfected in CHO cells assessed as radioligand activity at 200 nM preincubated for 30 mins followed by [89Zr]Zr-atezolizumab addition measured after 60 mins by Wizard2 gamma counter analysis (reference value: 8.4 %); type: cell-based; parameters: scale not given: the % may be the effect or the level left; settings: time 90.0 min

T1 sequence (Q15116 whole entry): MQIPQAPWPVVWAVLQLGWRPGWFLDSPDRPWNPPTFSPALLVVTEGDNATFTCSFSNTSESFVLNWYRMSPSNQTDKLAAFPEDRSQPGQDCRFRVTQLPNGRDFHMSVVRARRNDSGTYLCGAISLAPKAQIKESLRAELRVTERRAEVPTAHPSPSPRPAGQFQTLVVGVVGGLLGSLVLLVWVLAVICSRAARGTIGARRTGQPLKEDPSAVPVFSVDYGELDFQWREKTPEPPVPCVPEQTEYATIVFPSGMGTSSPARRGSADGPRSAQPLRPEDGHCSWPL
T1 sequence (Q9NZQ7 whole entry): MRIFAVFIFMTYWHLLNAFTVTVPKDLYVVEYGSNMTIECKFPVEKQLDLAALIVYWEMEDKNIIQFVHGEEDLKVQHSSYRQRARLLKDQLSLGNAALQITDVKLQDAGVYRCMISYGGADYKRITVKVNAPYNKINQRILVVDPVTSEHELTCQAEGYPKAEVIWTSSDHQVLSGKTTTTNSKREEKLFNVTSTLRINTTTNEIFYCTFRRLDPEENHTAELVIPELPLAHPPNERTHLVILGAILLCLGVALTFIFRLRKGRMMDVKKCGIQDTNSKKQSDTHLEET
Chain of Programmed cell death 1 ligand 1 (Homo sapiens) (Q9NZQ7 whole entry): as above

Structure (SMILES): Cc1c(COc2cc(OCc3cccc(C#N)c3)c(CNCCNC(=O)CO/N=C/[C@H]([18F])[C@@H](O)[C@H](O)[C@H](O)CO)cc2Cl)cccc1-c1ccc2c(c1)OCCO2
- Drug uptake [1]: 3.98 % ID/g
- Drug uptake [2]: 1.38 % ID/g
- Ratio [3]: 2.9

Structure (SMILES): Cc1c(COc2cc(OCc3cccc(C#N)c3)c(CN3CCN(CCOCCOCCOCC[18F])CC3)cc2Cl)cccc1-c1ccc2c(c1)OCCO2
- Drug uptake [4]: 3.53 %ID/ml
- Drug uptake [5]: 1.19 %ID/ml
- Ratio [6]: 3

Structure (SMILES): Cc1c(COc2cc(OCc3ccnc(C#N)c3)c(CN(C)[C@H](CO)C(=O)O)cc2Cl)cccc1-c1ccc2c(c1)OCCO2
- Activity [7]: 4.2%

Structure (SMILES): Cc1c(COc2cc(OCc3ccnc(C#N)c3)c(CN(C)CCO)cc2Cl)cccc1-c1ccc2c(c1)OCCO2
- Activity [7]: 4.7%

Structure (SMILES): Cc1c(COc2cc(OCc3ccnc(C#N)c3)c(CN([11CH3])CCO)cc2Cl)cccc1-c1ccc2c(c1)OCCO2
- Drug uptake (CHO [8]): < 1.5 % ID/g
- Drug uptake (CHO-K1 [9]): < 1.5 % ID/g
- remaining at 1 h [10]: > 99%
- remaining at 1 h [11]: > 99%
- Drug uptake [12]: Active
- Drug uptake [13]: Active
- Drug uptake [14]: Active
- Drug metabolism [15]: Metabolite_Notdetected
- Drug metabolism [16]: Metabolite_Notdetected
- Drug uptake [17]: < 1.2 %ID/cc
- Drug uptake [18]: < 1.2 %ID/cc
- Drug uptake (CHO [19]): < 1.2 %ID/cc
- Drug uptake [20]: Active
- Drug uptake (CHO-K1 [21]): < 1.2 %ID/cc
- Drug uptake [22]: Active
- Drug uptake [23]: Active
- Drug uptake [24]: Active

Structure (SMILES): N#Cc1cc(COc2cc(OCc3cccc(-c4ccc5c(c4)OCCO5)c3Br)c(Cl)cc2CN2CCCC[C@H]2C(=O)O)ccn1
- IC50 [25]: 0.001 nM

Structure (SMILES): Cc1c(COc2cc(OCc3cccc(OS(=O)(=O)[18F])c3)c(CNC(CO)(CO)CO)cc2Cl)cccc1-c1ccc2c(c1)OCCO2
- Drug uptake [26]: 3.33 %ID/ml

Structure (SMILES): COc1cc(OCc2cccc(-c3ccc4c(c3)OCCO4)c2C)cc(OC)c1CNCCNC(C)=O
- IC50 [27]: 6 nM

Structure (SMILES): CCOC(=O)/C(C#N)=C/c1cccc(C#N)c1
- Activity [28]: 0%

Structure (SMILES): N#Cc1cncc(COc2cc(OCc3cccc(-c4ccccc4)c3Br)c(Cl)cc2CN2CCCC[C@H]2C(=O)O)c1
- IC50 [25]: 0.01 nM

Structure (SMILES): Cc1cc(CN2CCCCC2C(=O)O)ccc1OCc1cccc(-c2ccccc2)c1C (configuration not stated)
- IC50 [27]: 6 nM

Structure (SMILES): CCOc1cccc(-c2cccc(COc3cc(OC)c(CNCCNC(C)=O)c(OC)c3)c2C)c1
- IC50 [27]: 110 nM
